Measurements gathered from unrelated publications.
Protocols differ between the studies behind these lines.

Cc1cccn2c(=O)c3cc(C(=O)N[C@@H](C)c4ccccc4)c(N)[n+](CCOCCO)c3nc12 — solubility (PBS): > 20 µM
Oc1ccccc1/C=N/c1c(-c2ccccc2)nc2ccc(Cl)cn12 — solubility (aqueous buffer; pH 7): 125 µg/mL
Cc1noc(C)c1CC(=O)N1CCOc2c(cc(-c3cccc(Cl)c3)cc2OCC2CCCN(C)C2)C1 (stereo not drawn) — solubility (water): 75 µM
O=[N+]([O-])c1cccc(/C=N/c2c(-c3ccccc3)nc3ccc(Cl)cn23)c1 — solubility (aqueous buffer; pH 7): 25 µg/mL
CCCc1cc(C(=O)OC)c(NC(=O)C2CCN(C(C)=O)CC2)s1 — solubility (PBS): > 20 µM
N=C(N)NCCC[C@H](NC(=O)[C@@H](NC(=O)[C@H](Cc1cscn1)NC(=O)CCc1ccccc1)C1CCCCC1)C(=O)c1nc2ccccc2s1 — solubility (PBS; 90 min; pH 7.4): > 10 µM
C/C(=N/c1ccc(/N=C/c2ccc(/C=N/c3ccc(/N=C(/C)N(C)C)cc3)cc2)cc1)N(C)C — solubility (shake flask; PBS; pH 7.4; 25 °C): 0.38 µg/mL
Cc1c(C(=O)O)ccc2c3n(nc12)[C@@H]1[C@H](C3)N(CC2CC2)[C@@]2(C(=O)Nc3cc(Cl)ccc32)[C@H]1c1cccc(Cl)c1F — solubility (FaSSIF): 50 µg/mL
O=C(C=Cc1ccccc1)Nc1cc(-c2ccnc(N3CCC(O)CC3)c2)ccn1 — solubility (water; pH 7.4): ~115 µg/mL
CC(=Nc1ccc(N=Cc2cnccn2)cc1)N(C)C — solubility (shake flask; PBS; 24 h; pH 7.4; 25 °C): ~20 µg/mL
Cn1cnc2ccc(Nc3c(F)ccc(NS(=O)(=O)N4CC(F)C4)c3Cl)c(Cl)c2c1=O — solubility (aqueous buffer; pH 2.05): 2 µg/mL
Cn1cncc1[C@@](N)(c1ccc(Cl)cc1)c1ccc2c(c1)c(-c1cccc(Cl)c1)cc(=O)n2C — solubility (water; pH 7.6; 25 °C): 0.12 µg/mL
